Laboratory results from ChEMBL document CHEMBL4308829, “Design and Synthesis of Novel Positive Allosteric Modulators of α7 Nicotinic Acetylcholine Receptors with the Ability To Rescue Auditory Gating Deficit in Mice” (J Med Chem, 2018).
Active and inactive are the calls of the source.

What was measured:
[1] = target: T1, Neuronal acetylcholine receptor subunit alpha-7 (Homo sapiens, UniProt P36544); test: (§1) Positive allosteric modulation of human alpha7 nAChR expressed in Xenopus laevis oocytes assessed as increase in acetylcholine-induced channel current at -90 mV holding potential preincubated for 2 mins followed by co-application with acetylcholine for 10 secs by two-electrode voltage clamp method; assay type: cell-based
[2] = target: T1, Neuronal acetylcholine receptor subunit alpha-7; test: Agonist activity at human alpha7 nAChR expressed in Xenopus laevis oocytes assessed as induction of channel current at -90 mV holding potential by two-electrode voltage clamp method; assay type: cell-based
[3] = target: T1, Neuronal acetylcholine receptor subunit alpha-7; test: as §1, with “current by measuring maximum efficacy of acetylcholine at 10 uM” for “current”, “method (reference value: 109 +/- 2%)” for “method”; assay type: cell-based
[4] = target: T1, Neuronal acetylcholine receptor subunit alpha-7; test: Induction of desensitization of human alpha7 nAChR expressed in Xenopus laevis oocytes assessed as acetylcholine-induced channel desensitization time constant at 10 uM at -90 mV holding potential by two-electrode voltage clamp method (reference value: 5.56 +/- 1.27); assay type: cell-based
[5] = target: GABA-A receptor; anion channel (Homo sapiens) (UniProt P14867+P47870+P18507+P28472+P48169+Q99928+Q9UN88+P34903+O00591+O14764+Q8N1C3+P18505+P78334+P47869+P31644+Q16445); test: Positive allosteric modulation of human GABA-A receptor expressed in Xenopus laevis oocytes assessed as increase in GABA-induced channel current 10 uM by two-electrode voltage clamp method; assay type: cell-based
[6] = Clearance in rat at 3 mg/kg, iv by LC-MS/MS analysis; assay type: ADME, organism-based; conditions: in vivo
Procedure, shortened: (§2)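 Rat plasma stored at -20 °C, spiked with internal standard, protein-precipitated with methanol, centrifuged and filtered before LC-MS/MS. C18 column at 40 °C, acetonitrile/0.1% formic acid (80:20) isocratic at 0.5 mL/min. Positive ESI with MRM m/z 400.0->129.9. Parameters taken per rat by non-compartmental analysis, n = 3.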

[7] = Tmax in rat at 60 mg/kg, po by LC-MS/MS analysis; assay type: ADME, organism-based; conditions: in vivo; procedure, shortened: as §2
[8] = Cmax in rat at 60 mg/kg, po by LC-MS/MS analysis; assay type: ADME, organism-based; parameters: dose 60 mg/kg, route oral; conditions: in vivo; procedure, shortened: as §2
[9] = Plasma concentration in C57BL/6J mouse at 1 mg/kg, ip after 2 hrs by LC-MS/MS analysis; assay type: ADME, organism-based
Procedure, shortened: (§3)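 C57BL/6J mice given 1 mg/kg i.p. from a 0.4 mg/mL solution in 10% DMSO/50% PEG400/40% SBECD. Plasma and brain taken at 0.5, 2 and 8 h. Samples mixed with internal standard in methanol/acetonitrile (1:1), centrifuged and diluted 10x in methanol:water with 0.1% FA, then measured by HPLC-MS-MS. n = 3; ratio is brain over plasma concentration.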

[10] = Plasma concentration in C57BL/6J mouse at 1 mg/kg, ip after 8 hrs by LC-MS/MS analysis; assay type: ADME, organism-based; procedure, shortened: as §3
[11] = Drug uptake in C57BL/6J mouse brain at 1 mg/kg, ip after 8 hrs by LC-MS/MS analysis; assay type: ADME, organism-based; conditions: read-out: Drug uptake; procedure, shortened: as §3
[12] = Ratio of drug level in C57BL/6J mouse brain to plasma at 1 mg/kg, ip after 0.5 hrs by LC-MS/MS analysis; assay type: ADME, organism-based; conditions: read-out: BPR; procedure, shortened: as §3
[13] = Ratio of drug level in C57BL/6J mouse brain to plasma at 1 mg/kg, ip after 2 hrs by LC-MS/MS analysis; assay type: ADME, organism-based; conditions: read-out: BPR; procedure, shortened: as §3
[14] = Ratio of drug level in C57BL/6J mouse brain to plasma at 1 mg/kg, ip after 8 hrs by LC-MS/MS analysis; assay type: ADME, organism-based; conditions: read-out: BPR; procedure, shortened: as §3
Mus musculus [15] = test: Anti-schizophrenic activity in C57BL/6J mouse assessed as protection against MK-801-induced auditory gating deficit by measuring prepulse inhibition impairment at 0.1 mg/kg, ip at 8 to 16 dB prepulse intensity (reference value: 11%); assay type: functional; parameters: scale not given: the % may be the effect or the level left
Mus musculus [16] = test: Anti-schizophrenic activity in C57BL/6J mouse assessed as protection against MK-801-induced auditory gating deficit by measuring prepulse inhibition impairment at 1 mg/kg, ip at 8 to 16 dB prepulse intensity pretreated for 30 mins starting from 30 mins post alpha7 nAChR antagonist MLA treatment followed by MK-801 treatment and measured after 30 mins (reference value: 8.7%); assay type: functional; parameters: scale not given: the % may be the effect or the level left
Procedure, shortened: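 Mice given MLA 3 mg/kg i.p. 30 min before, then compound 1 mg/kg i.p. 60 min before test and MK-801 0.1 mg/kg i.p. 30 min before test. PPI measured at prepulses 8-16 dB above 68 dB background. %PPI = (1 − prepulse-pulse/pulse-only)×100, one-way ANOVA.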

T1 sequence (P36544 whole entry): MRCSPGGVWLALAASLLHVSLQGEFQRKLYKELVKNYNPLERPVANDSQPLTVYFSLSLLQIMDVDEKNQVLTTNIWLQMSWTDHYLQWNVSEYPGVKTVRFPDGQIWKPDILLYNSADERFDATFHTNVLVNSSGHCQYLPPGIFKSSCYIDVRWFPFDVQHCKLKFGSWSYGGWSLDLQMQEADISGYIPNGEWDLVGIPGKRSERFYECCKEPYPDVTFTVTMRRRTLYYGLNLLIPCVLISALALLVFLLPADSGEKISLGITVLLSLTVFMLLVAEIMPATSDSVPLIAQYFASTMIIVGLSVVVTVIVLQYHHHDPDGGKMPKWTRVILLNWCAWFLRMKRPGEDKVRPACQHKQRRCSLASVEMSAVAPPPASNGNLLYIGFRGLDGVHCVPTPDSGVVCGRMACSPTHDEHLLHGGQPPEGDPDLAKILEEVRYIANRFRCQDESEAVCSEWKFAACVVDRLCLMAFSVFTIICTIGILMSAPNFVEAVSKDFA

**Q.** Which Activity [1] does the source give for `Cc1cccc(Cl)c1-n1cnc2nc(SCc3ccccc3)sc2c1=O` here?
**A.** Dose-dependent effect

**Q.** What about the Activity [2] of the same compound?
**A.** inactive

**Q.** And the Emax [3]?
**A.** 1540%

**Q.** And the Activity [4]?
**A.** 6.54

**Q.** And the Activity [5]?
**A.** inactive

**Q.** What about the clearance [6] of the same compound?
**A.** 5 mL/h/kg

**Q.** What about the Tmax [7] of the same compound?
**A.** 1.3 h

**Q.** What about the Cmax [8] of the same compound?
**A.** 200 ng/mL

**Q.** What about the concentration at 2 h [9] of the same compound?
**A.** 9.8 ng/mL

**Q.** And the concentration at 8 h [10]?
**A.** 0.9 ng/mL

**Q.** What about the concentration at 8 h [11] of the same compound?
**A.** 3.7 ng/g

**Q.** What about the Kp at 0.5 h [12] of the same compound?
**A.** 2.5

**Q.** And the Kp at 2 h [13]?
**A.** 2.7

**Q.** And the Kp at 8 h [14]?
**A.** 2.3

**Q.** And the Activity (Mus musculus [15])?
**A.** 22%

**Q.** What about the Activity (Mus musculus [16]) of the same compound?
**A.** 14%
